{
  "source": "ChEMBL document CHEMBL3352566",
  "about": "(Bioorg Med Chem Lett, 2014)",
  "key": {"[1]": {"molecular_target": "T1, Adenosine receptor A1 (Homo sapiens) (UniProt P30542)", "T1 sequence (whole entry)": "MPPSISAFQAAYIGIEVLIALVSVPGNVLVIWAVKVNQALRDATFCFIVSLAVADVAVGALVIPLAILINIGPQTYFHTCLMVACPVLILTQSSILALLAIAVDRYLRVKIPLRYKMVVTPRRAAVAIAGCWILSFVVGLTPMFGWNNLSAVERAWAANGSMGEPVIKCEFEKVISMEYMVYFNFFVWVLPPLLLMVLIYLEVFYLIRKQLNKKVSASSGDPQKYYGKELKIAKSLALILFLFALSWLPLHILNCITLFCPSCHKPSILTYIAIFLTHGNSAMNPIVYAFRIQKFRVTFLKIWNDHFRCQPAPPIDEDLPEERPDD", "assay": "Displacement of [3H]N6-R-phenylisopropyladenosine from human A1AR expressed in CHO cells at 10 uM after 60 mins by scintillation counting analysis", "format": "cell-based", "method_in_brief": "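Membranes from CHO cells stably expressing hA1AR, labelled with agonist [3H]N6-R-phenylisopropyladenosine. […] Compound stocks kept in DMSO at −80 °C; n = 3-4.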"}, "Adenosine receptor A2a [2]": {"molecular_target": "T2, Adenosine receptor A2a (Homo sapiens, UniProt P29274)", "T2 sequence (P29274 whole entry)": "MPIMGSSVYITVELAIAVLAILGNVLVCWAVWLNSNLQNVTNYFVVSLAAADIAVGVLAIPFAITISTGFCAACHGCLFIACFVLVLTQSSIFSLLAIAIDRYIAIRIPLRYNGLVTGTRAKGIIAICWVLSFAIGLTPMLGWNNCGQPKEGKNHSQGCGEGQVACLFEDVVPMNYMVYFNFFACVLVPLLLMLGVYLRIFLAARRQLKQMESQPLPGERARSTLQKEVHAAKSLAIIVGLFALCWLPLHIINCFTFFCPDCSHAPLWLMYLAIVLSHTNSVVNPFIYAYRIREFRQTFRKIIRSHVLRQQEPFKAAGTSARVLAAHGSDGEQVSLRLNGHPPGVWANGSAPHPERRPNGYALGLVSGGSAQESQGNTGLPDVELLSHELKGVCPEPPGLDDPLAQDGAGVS", "assay": "Displacement of [3H]2-[p-(2-carboxyethyl)phenyl-ethylamino]-5'-N-ethylcarboxamido-adenosine from human A2aAR expressed in HEK293 cells after 60 mins by scintillation counting analysis", "format": "cell-based"}, "Adenosine receptor A3 [3]": {"molecular_target": "T3, Adenosine receptor A3 (Homo sapiens, UniProt P0DMS8)", "T3 sequence (P0DMS8 whole entry)": "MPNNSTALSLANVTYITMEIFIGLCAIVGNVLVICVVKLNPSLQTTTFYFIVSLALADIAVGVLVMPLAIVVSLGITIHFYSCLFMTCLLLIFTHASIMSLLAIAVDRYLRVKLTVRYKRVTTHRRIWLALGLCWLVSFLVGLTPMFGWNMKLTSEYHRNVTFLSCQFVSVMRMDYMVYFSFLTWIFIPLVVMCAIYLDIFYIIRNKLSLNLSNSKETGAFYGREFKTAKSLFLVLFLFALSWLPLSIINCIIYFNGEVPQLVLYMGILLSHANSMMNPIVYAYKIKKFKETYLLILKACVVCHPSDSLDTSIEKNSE", "assay": "Displacement of [125I]N6-(4-amino-3-iodobenzyl)adenosine-5'-N-methyluronamide from human A3AR expressed in CHO cells after 60 mins by scintillation counting analysis", "format": "cell-based"}, "Adenosine receptor A2a [4]": {"molecular_target": "T2, Adenosine receptor A2a", "assay": "Displacement of [3H]2-[p-(2-carboxyethyl)phenyl-ethylamino]-5'-N-ethylcarboxamido-adenosine from human A2aAR expressed in HEK293 cells at 10 uM after 60 mins by scintillation counting analysis", "format": "cell-based"}, "Mus musculus": {"system": "Mus musculus", "assay": "Reversal of pain in po dosed mouse chronic constriction injury model assessed as paw withdrawal threshold administered 7 days post injury measured after 1 hr", "format": "functional, organism-based", "method_in_brief": "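Mouse chronic constriction injury model of neuropathic pain; compound given orally (po); mechanoallodynia read out as paw withdrawal threshold followed over time after dosing.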"}, "Adenosine receptor A1": {"molecular_target": "T4, Adenosine receptor A1 (Homo sapiens, UniProt P30542)", "T4 sequence (P30542 whole entry)": "T1 sequence (whole entry)", "assay": "Displacement of [3H]N6-R-phenylisopropyladenosine from human A1AR expressed in CHO cells after 60 mins by scintillation counting analysis", "format": "cell-based"}, "Adenosine receptor A3 [5]": {"molecular_target": "T3, Adenosine receptor A3", "assay": "Binding affinity to human A3AR"}},
  "note": "The source made the active and inactive calls.",
  "data": [
    {"smiles": "CNC(=O)[C@@]12C[C@@H]1[C@@H](n1cnc3c(N)nc(C#Cc4ccccc4)nc31)[C@H](O)[C@@H]2O", "values": [
      {"measurement": "inhibition", "setting": "[1]", "result": 28, "unit": "%"},
      {"measurement": "Ki", "setting": "Adenosine receptor A2a [2]", "result": 1200, "unit": "nM"},
      {"measurement": "Ki", "setting": "Adenosine receptor A3 [3]", "result": 1.51, "unit": "nM"}
    ]},
    {"smiles": "CNC(=O)[C@@]12C[C@@H]1[C@@H](n1cnc3c(N[C@@H]4C[C@H]4c4ccc(F)c(F)c4)nc(C#Cc4ccccc4)nc31)[C@H](O)[C@@H]2O", "values": [
      {"measurement": "inhibition", "setting": "[1]", "result": 11, "unit": "%"},
      {"measurement": "inhibition", "setting": "Adenosine receptor A2a [4]", "result": 0, "unit": "%"},
      {"measurement": "Ki", "setting": "Adenosine receptor A3 [3]", "result": 16.9, "unit": "nM"}
    ]},
    {"smiles": "CNC(=O)[C@@]12C[C@@H]1[C@@H](n1cnc3c(N[C@H]4C[C@@H]4c4ccc(F)c(F)c4)nc(C#Cc4ccccc4)nc31)[C@H](O)[C@@H]2O", "values": [
      {"measurement": "inhibition", "setting": "[1]", "result": 16, "unit": "%"},
      {"measurement": "inhibition", "setting": "Adenosine receptor A2a [4]", "result": 0, "unit": "%"},
      {"measurement": "Ki", "setting": "Adenosine receptor A3 [3]", "result": 4.55, "unit": "nM"}
    ]},
    {"smiles": "CNC(=O)[C@@]12C[C@@H]1[C@@H](n1cnc3c(N[C@@H]4C[C@H]4c4ccc(F)c(F)c4)nc(C#Cc4ccccn4)nc31)[C@H](O)[C@@H]2O", "values": [
      {"measurement": "inhibition", "setting": "[1]", "result": 19, "unit": "%"},
      {"measurement": "inhibition", "setting": "Adenosine receptor A2a [4]", "result": 25, "unit": "%"},
      {"measurement": "Activity", "setting": "Mus musculus", "result": "Active"}
    ]},
    {"smiles": "CNC(=O)[C@@]12C[C@@H]1[C@@H](n1cnc3c(N[C@H]4C[C@@H]4c4ccc(F)c(F)c4)nc(C#Cc4ccccn4)nc31)[C@H](O)[C@@H]2O", "values": [
      {"measurement": "inhibition", "setting": "[1]", "result": 26, "unit": "%"},
      {"measurement": "inhibition", "setting": "Adenosine receptor A2a [4]", "result": 41, "unit": "%"}
    ]},
    {"smiles": "OC[C@H]1O[C@@H](n2cnc3c(NC4CC4c4ccccc4)nc(C#Cc4ccccc4)nc32)[C@H](O)[C@@H]1O", "note": "(mixture of isomers)", "values": [
      {"measurement": "Ki", "setting": "Adenosine receptor A1", "result": 124, "unit": "nM"}
    ]},
    {"smiles": "O=[N+]([O-])c1cccc(C2CC2Nc2nc(C#Cc3ccccc3)nc3c2ncn3[C@@H]2O[C@H](CO)[C@@H](O)[C@H]2O)c1", "note": "(mixture of isomers)", "values": [
      {"measurement": "Ki", "setting": "Adenosine receptor A3 [5]", "result": 11.2, "unit": "nM"}
    ]},
    {"smiles": "CNC(=O)[C@@]12C[C@@H]1[C@@H](n1cnc3c(NC4CC4c4ccc(F)c(F)c4)nc(C#Cc4ccccc4)nc31)[C@H](O)[C@@H]2O", "note": "(mixture of isomers)", "values": [
      {"measurement": "inhibition", "setting": "[1]", "result": 11, "unit": "%"},
      {"measurement": "inhibition", "setting": "Adenosine receptor A2a [4]", "result": 6, "unit": "%"}
    ]},
    {"smiles": "CNC(=O)[C@@]12C[C@@H]1[C@@H](n1cnc3c(NC4CC4c4cccc(Br)c4)nc(C#Cc4ccccc4)nc31)[C@H](O)[C@@H]2O", "note": "(mixture of isomers)", "values": [
      {"measurement": "inhibition", "setting": "[1]", "result": 17, "unit": "%"},
      {"measurement": "inhibition", "setting": "Adenosine receptor A2a [4]", "result": 32, "unit": "%"}
    ]},
    {"smiles": "CNC(=O)[C@@]12C[C@@H]1[C@@H](n1cnc3c(NC4CC4c4cccc(C)c4)nc(C#Cc4ccccc4)nc31)[C@H](O)[C@@H]2O", "note": "(mixture of isomers)", "values": [
      {"measurement": "inhibition", "setting": "[1]", "result": 8, "unit": "%"},
      {"measurement": "inhibition", "setting": "Adenosine receptor A2a [4]", "result": 53, "unit": "%"}
    ]},
    {"smiles": "CNC(=O)[C@@]12C[C@@H]1[C@@H](n1cnc3c(NC4CC4c4cccc(Cl)c4)nc(C#Cc4ccccc4)nc31)[C@H](O)[C@@H]2O", "note": "(mixture of isomers)", "values": [
      {"measurement": "inhibition", "setting": "[1]", "result": 6, "unit": "%"},
      {"measurement": "inhibition", "setting": "Adenosine receptor A2a [4]", "result": 39, "unit": "%"}
    ]},
    {"smiles": "CNC(=O)[C@@]12C[C@@H]1[C@@H](n1cnc3c(NC4CC4c4cccc(F)c4)nc(C#Cc4ccccc4)nc31)[C@H](O)[C@@H]2O", "note": "(mixture of isomers)", "values": [
      {"measurement": "inhibition", "setting": "[1]", "result": 18, "unit": "%"},
      {"measurement": "inhibition", "setting": "Adenosine receptor A2a [4]", "result": 0, "unit": "%"}
    ]},
    {"smiles": "CNC(=O)[C@@]12C[C@@H]1[C@@H](n1cnc3c(NC4CC4c4ccccc4)nc(C#Cc4ccccc4)nc31)[C@H](O)[C@@H]2O", "note": "(mixture of isomers)", "values": [
      {"measurement": "inhibition", "setting": "[1]", "result": 2, "unit": "%"},
      {"measurement": "inhibition", "setting": "Adenosine receptor A2a [4]", "result": 43, "unit": "%"}
    ]}
  ]
}
